Active and inactive are the calls of the source. No cut-off for these calls is given here.
How the values were obtained:
[1] = tested on: Staphylococcus aureus; test: Antibacterial activity against Staphylococcus aureus T-AQ 49/YF29 at 500 ug/disk after 24 hrs by disk diffusion assay; format: functional; settings: read-out: Diameter of inhibition zone
How it was run: (§1)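 Sterile 6 mm filter-paper disc bearing sample set in the centre of a Petri dish of 15 ml plate count agar. Overlaid with 3 ml soft nutrient agar (nutrient broth + 0.7% agar) seeded with 1% of a 16–18 h culture of the test strain. Read-out is the diameter of the growth-free zone around the disc.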

[2] = tested on: Bacillus cereus; test: Antibacterial activity against Bacillus cereus NCIB 3329 at 75 ug/disk after 24 hrs by disk diffusion assay; format: functional; settings: read-out: Diameter of inhibition zone; how it was run: as §1
[3] = tested on: Escherichia coli; test: Antibacterial activity against Escherichia coli B74-1 at 1 mg/disk after 24 hrs by disk diffusion assay; format: functional, organism-based; how it was run: as §1
[4] = tested on: Bacillus subtilis; test: Antibacterial activity against Bacillus subtilis NCIB 3610 at 500 ug/disk after 24 hrs by disk diffusion assay; format: functional; settings: read-out: Diameter of inhibition zone; how it was run: as §1
[5] = tested on: Staphylococcus aureus; test: Antibacterial activity against Staphylococcus aureus T-AQ 49/YF29 at 25 ug/disk after 24 hrs by disk diffusion assay; format: functional; settings: read-out: Diameter of inhibition zone; how it was run: as §1
[6] = tested on: Bacillus subtilis; test: Antibacterial activity against Bacillus subtilis NCIB 3610 at 250 ug/disk after 24 hrs by disk diffusion assay; format: functional; settings: read-out: Diameter of inhibition zone; how it was run: as §1
[7] = tested on: Staphylococcus aureus; test: Antibacterial activity against Staphylococcus aureus T-AQ 49/YF29 at 250 ug/disk after 24 hrs by disk diffusion assay; format: functional; settings: read-out: Diameter of inhibition zone; how it was run: as §1
[8] = tested on: Bacillus cereus; test: Bactericidal activity against Bacillus cereus NCIB 3329 at 10 ug/ml by liquid culture assay; format: functional, organism-based
How it was run: (§2)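 Wells hold brain heart infusion (200 µl) plus 50 µl inoculum at 10³–10⁵ cfu/ml, with dicranin added as the sodium salt in water (10–200 μg/ml tested). Cultures are incubated at the strain's optimal growth temperature. Duplicate 100 µl samples are taken at 0, 2, 4, 6, 8 and 24 h, diluted in tryptone salt to 10–500 bacteria/plate, plated on plate count agar, and colonies counted after 24 h.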

[9] = tested on: Geobacillus stearothermophilus; test: Bactericidal activity against sBacillus stearothermophilus NCA 1518 at 200 ug/ml by liquid culture assay; format: functional, organism-based; how it was run: as §2
[10] = tested on: Geobacillus stearothermophilus; test: Antibacterial activity against Bacillus stearothermophilus NCA 1518 at 25 ug/disk after 24 hrs by disk diffusion assay; format: functional; settings: read-out: Diameter of inhibition zone; how it was run: as §1
[11] = tested on: Geobacillus stearothermophilus; test: Antibacterial activity against Bacillus stearothermophilus NCA 1518 at 50 ug/disk after 24 hrs by disk diffusion assay; format: functional; settings: read-out: Diameter of inhibition zone; how it was run: as §1
[12] = tested on: Enterococcus faecalis; test: Antibacterial activity against Streptococcus faecalis NCIB 775 at 50 ug/disk after 24 hrs by disk diffusion assay; format: functional; settings: read-out: Diameter of inhibition zone
How it was run: (§3)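 Test material loaded onto 6 mm sterile filter-paper discs. Each disc sits at the centre of a plate of 15 ml plate count agar overlaid with 3 ml soft nutrient agar (nutrient broth + 0.7% agar) carrying 1% of a 16–18 h culture. Activity is read as the diameter of the no-growth zone around the disc.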

[13] = tested on: Bacillus subtilis; test: Antibacterial activity against Bacillus subtilis NCIB 3610 at 100 ug/disk after 24 hrs by disk diffusion assay; format: functional; settings: read-out: Diameter of inhibition zone; how it was run: as §1
[14] = tested on: Bacillus cereus; test: Antibacterial activity against Bacillus cereus NCIB 3329 at 250 ug/disk after 24 hrs by disk diffusion assay; format: functional; settings: read-out: Diameter of inhibition zone; how it was run: as §1
[15] = tested on: Geobacillus stearothermophilus; test: Antibacterial activity against Bacillus stearothermophilus NCA 1518 at 1000 ug/disk after 24 hrs by disk diffusion assay; format: functional; settings: read-out: Diameter of inhibition zone; how it was run: as §1
[16] = tested on: Enterococcus faecalis; test: Antibacterial activity against Streptococcus faecalis NCIB 775 at 25 ug/disk after 24 hrs by disk diffusion assay; format: functional; settings: read-out: Diameter of inhibition zone; how it was run: as §3
[17] = tested on: Bacillus cereus; test: Antibacterial activity against Bacillus cereus NCIB 3329 at 10 ug/disk after 24 hrs by disk diffusion assay; format: functional; settings: read-out: Diameter of inhibition zone; how it was run: as §1
[18] = tested on: Geobacillus stearothermophilus; test: Antibacterial activity against Bacillus stearothermophilus NCA 1518 at 125 ug/disk after 24 hrs by disk diffusion assay; format: functional; settings: read-out: Diameter of inhibition zone; how it was run: as §1
[19] = tested on: Geobacillus stearothermophilus; test: Bacteriostatic activity against Bacillus stearothermophilus NCA 1518 at 50 to 150 ug/ml after 4 hrs by liquid culture assay; format: functional, organism-based; how it was run: as §2
[20] = tested on: Bacillus cereus; test: Antibacterial activity against Bacillus cereus NCIB 3329 at 500 ug/disk after 24 hrs by disk diffusion assay; format: functional; settings: read-out: Diameter of inhibition zone; how it was run: as §1
[21] = tested on: Bacillus subtilis; test: Antibacterial activity against Bacillus subtilis NCIB 3610 at 50 ug/disk after 24 hrs by disk diffusion assay; format: functional; settings: read-out: Diameter of inhibition zone; how it was run: as §1
[22] = tested on: Bacillus subtilis; test: Antibacterial activity against Bacillus subtilis NCIB 3610 at 125 ug/disk after 24 hrs by disk diffusion assay; format: functional; settings: read-out: Diameter of inhibition zone; how it was run: as §1
[23] = tested on: Enterococcus faecalis; test: Antibacterial activity against Streptococcus faecalis NCIB 775 after 24 hrs by disk diffusion assay; format: functional, organism-based; how it was run: as §1
[24] = tested on: Pseudomonas putida; test: Antibacterial activity against Pseudomonas putida T-AQ 18/YF18 at 1 mg/disk after 24 hrs by disk diffusion assay; format: functional, organism-based; how it was run: as §1
[25] = tested on: Bacillus cereus; test: Antibacterial activity against Bacillus cereus NCIB 3329 at 125 ug/disk after 24 hrs by disk diffusion assay; format: functional; settings: read-out: Diameter of inhibition zone; how it was run: as §1
[26] = tested on: Bacillus cereus; test: Antibacterial activity against Bacillus cereus NCIB 3329 at 50 ug/disk after 24 hrs by disk diffusion assay; format: functional; settings: read-out: Diameter of inhibition zone; how it was run: as §1
[27] = tested on: Enterococcus faecalis; test: Antibacterial activity against Streptococcus faecalis NCIB 775 at 75 ug/disk after 24 hrs by disk diffusion assay; format: functional; settings: read-out: Diameter of inhibition zone; how it was run: as §3

`CC/C=C\C/C=C\C/C=C\CC#CCCCCC(=O)O` [DICRANIN] was tested. Which zone of inhibition at 500 µg/disc [1] did it give?
The zone of inhibition at 500 µg/disc was 22 mm.

And the zone of inhibition at 75 µg/disc [2]?
The zone of inhibition at 75 µg/disc was 11 mm.

And the Activity [3]?
The Activity was “inactive”.

And the zone of inhibition at 500 µg/disc [4]?
Its zone of inhibition at 500 µg/disc is 19 mm.

And the zone of inhibition at 25 µg/disc [5]?
The zone of inhibition at 25 µg/disc was 0 mm.

And the zone of inhibition at 250 µg/disc [6]?
The zone of inhibition at 250 µg/disc was 16 mm.

And the zone of inhibition at 250 µg/disc [7]?
Its zone of inhibition at 250 µg/disc is 21 mm.

And the Activity [8]?
The Activity was “inactive”.

And the Activity [9]?
Its Activity is “Active”.

What about the zone of inhibition at 25 µg/disc [10] of the same compound?
The zone of inhibition at 25 µg/disc was 9 mm.

What about the zone of inhibition at 50 µg/disc [11] of the same compound?
The zone of inhibition at 50 µg/disc was 11 mm.

And the zone of inhibition at 50 µg/disc [12]?
Its zone of inhibition at 50 µg/disc is 12 mm.

What about the zone of inhibition at 100 µg/disc [13] of the same compound?
Its zone of inhibition at 100 µg/disc is 13 mm.

What about the zone of inhibition at 250 µg/disc [14] of the same compound?
Its zone of inhibition at 250 µg/disc is 19 mm.

What about the zone of inhibition at 1000 µg/disc [15] of the same compound?
Its zone of inhibition at 1000 µg/disc is 35 mm.

What about the zone of inhibition at 25 µg/disc [16] of the same compound?
The zone of inhibition at 25 µg/disc was 10 mm.

And the zone of inhibition at 10 µg/disc [17]?
Its zone of inhibition at 10 µg/disc is 0 mm.

What about the zone of inhibition at 125 µg/disc [18] of the same compound?
Its zone of inhibition at 125 µg/disc is 17 mm.

What about the Activity [19] of the same compound?
Its Activity is “Active”.

What about the zone of inhibition at 500 µg/disc [20] of the same compound?
The zone of inhibition at 500 µg/disc was 22 mm.

And the zone of inhibition at 50 µg/disc [21]?
The zone of inhibition at 50 µg/disc was 11 mm.

What about the zone of inhibition at 125 µg/disc [22] of the same compound?
Its zone of inhibition at 125 µg/disc is 14 mm.

And the Activity [23]?
Its Activity is “Active”.

And the Activity [24]?
The Activity was “inactive”.

What about the zone of inhibition at 125 µg/disc [25] of the same compound?
The zone of inhibition at 125 µg/disc was 16 mm.

What about the zone of inhibition at 50 µg/disc [26] of the same compound?
Its zone of inhibition at 50 µg/disc is 10 mm.

What about the zone of inhibition at 75 µg/disc [27] of the same compound?
The zone of inhibition at 75 µg/disc was 13 mm.
